We go through 1 compound from ChEMBL document CHEMBL1833940, “Discovery of 3-(2,6-dichloro-3,5-dimethoxy-phenyl)-1-{6-[4-(4-ethyl-piperazin-1-yl)-phenylamino]-pyrimidin-4-yl}-1-methyl-urea (NVP-BGJ398), a potent and selective inhibitor of the fibroblast growth factor receptor family of receptor tyrosine kinase” (J Med Chem, 2011).

Calls of active or inactive are those of the source. The calls are words filed in the database; no cut-off is given here. Some results are limits rather than exact numbers.

Data set [1] deals with Serine/threonine-protein kinase PAK 2 (Homo sapiens, UniProt Q13177). Description: Inhibition of recombinant PAK2. The method in brief:
(§1)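 Purified recombinant kinases under optimized conditions with peptide substrates. ATP was set at each kinase's Km. Phosphorylation was read by microfluidic mobility-shift separation of substrate and product; IC50 determined.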

A further data set deals with Focal adhesion kinase 1 (Homo sapiens, UniProt Q05397). The experiment in a line: Inhibition of recombinant FAK. The gist of the method: as §1
Focal adhesion kinase 1, sequence (Q05397 whole entry): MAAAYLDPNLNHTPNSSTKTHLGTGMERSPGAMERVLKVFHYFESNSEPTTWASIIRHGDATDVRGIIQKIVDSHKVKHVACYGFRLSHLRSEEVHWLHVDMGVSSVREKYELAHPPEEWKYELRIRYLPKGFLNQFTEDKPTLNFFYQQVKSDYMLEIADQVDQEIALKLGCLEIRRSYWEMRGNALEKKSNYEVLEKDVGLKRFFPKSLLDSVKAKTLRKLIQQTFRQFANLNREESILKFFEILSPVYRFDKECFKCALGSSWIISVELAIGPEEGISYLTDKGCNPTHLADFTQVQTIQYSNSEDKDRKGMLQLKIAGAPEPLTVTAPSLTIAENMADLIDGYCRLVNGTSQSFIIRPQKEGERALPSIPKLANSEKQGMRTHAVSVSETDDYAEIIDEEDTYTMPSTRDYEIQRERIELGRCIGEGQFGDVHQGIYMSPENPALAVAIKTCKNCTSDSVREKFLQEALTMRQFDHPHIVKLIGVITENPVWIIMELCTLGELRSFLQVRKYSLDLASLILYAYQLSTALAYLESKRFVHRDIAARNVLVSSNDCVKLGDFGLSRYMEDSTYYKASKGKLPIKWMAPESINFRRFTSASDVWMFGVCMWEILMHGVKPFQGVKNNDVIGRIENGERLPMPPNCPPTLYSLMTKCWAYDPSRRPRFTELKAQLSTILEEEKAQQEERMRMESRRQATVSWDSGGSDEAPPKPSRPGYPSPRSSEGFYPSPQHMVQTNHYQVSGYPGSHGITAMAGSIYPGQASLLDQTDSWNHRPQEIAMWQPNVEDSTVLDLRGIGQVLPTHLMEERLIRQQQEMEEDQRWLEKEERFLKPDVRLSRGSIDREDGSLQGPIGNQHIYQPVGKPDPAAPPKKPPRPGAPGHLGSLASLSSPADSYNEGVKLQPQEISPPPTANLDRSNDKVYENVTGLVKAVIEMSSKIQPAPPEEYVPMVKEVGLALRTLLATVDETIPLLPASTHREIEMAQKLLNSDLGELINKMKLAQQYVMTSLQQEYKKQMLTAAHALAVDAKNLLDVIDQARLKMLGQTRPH
Data set [2] concerns Rattus norvegicus. The experiment in a line: Inhibition of FGFR autophosphorylation in RT112 tumour bearing nude Rowett rat assessed as decrease in pMAPK concentration at 4.25 mg/kg, po administered as a single dose by Western blot analysis. Also on record: dose 4.25 mg/kg. It counts as functional, organism-based. The method in brief:
(§2)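 RT112 subcutaneous xenografts in female nude Rowett rats (n = 4). Single oral gavage of the monophosphate salt at 4.25 or 8.51 mg/kg (free base equivalents) in acetic acid–acetate buffer pH 4.6/PEG300 (1:1). Tumors were collected at time points up to 24 h, frozen, homogenized and lysed. Western blots probed pFRS2(Tyr196) and pMAPK, with total FRS2, total MAPK or β-tubulin as loading controls.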
A general note: A western blot detects proteins with antibodies after separation by electrophoresis.

The target of data set [3] is Tyrosine-protein kinase SYK (Homo sapiens, UniProt P43405). Description: Inhibition of recombinant SYK. The gist of the method:
(§3)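 Purified recombinant kinases under optimized conditions, with peptide substrates and ATP at each kinase's Km. Phosphorylation was read out by microfluidic mobility shift, and IC50 values were obtained.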

Another data set has as its system RT-112. The experiment in a line: Antitumor activity against human RT112 cells xenografted in nude rowett rat assessed as tumor regression at 15 mg/kg, po qd administered for 20 days. It counts as functional. The method in brief: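 Female nude Rowett rats aged 6–9 weeks were given 1×10^6 RT112 cells subcutaneously in HBSS/50% Matrigel. Treatment began at about 100 mm3 mean tumor volume (n = 8): monophosphate salt in acetate buffer pH 4.6/PEG300 (1:1) by gavage, 5 mL/kg, at 5, 10, 15 mg/kg/qd free base for 20 days. Tumors were measured by caliper (L×W×H×π/6). Readouts were T/C and % regression from start volume.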

Another data set deals with Plasma. The experiment in a line: Dose normalized AUC in plasma of RT112/luc1 cells implanted athymic nude mouse at 20 mg/kg, po by LC/MS/MS analysis. The note with it: in vivo. The format is ADME, organism-based. Details: dose 20 mg/kg, route oral. The method in brief: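 Female athymic nude mice carried subcutaneous RT112/luc1 tumors (5×10^6 cells, 50% Matrigel; about 300–400 mm3). Dosing was either 5 mg/kg iv by tail vein in NMP/PEG200 (1:9) or 20 mg/kg oral suspension in PEG300/D5W (2:1). Groups of mice (n = 4) were sacrificed at 0.083–24 h. Plasma and tumor levels were measured by LC-MS/MS (LOQ 5 ng/mL, 10 ng/g).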

In data set [4] the target is Interleukin-1 receptor-associated kinase 4 (Homo sapiens, UniProt Q9NWZ3). Description: Inhibition of recombinant IRAK4. The gist of the method:
as §1

The subject of data set [5] is Rattus norvegicus. Description: Inhibition of FGFR autophosphorylation in RT112 tumor bearing nude rowett rat assessed as decrease in pMAPK concentration at 4.25 to 8.51 mg/kg, po administered as a single dose after 24 hrs by Western blot analysis. It counts as functional, organism-based. The method in brief:
as §2

Another data set concerns Tumour. The experiment in a line: Drug uptake in tumour of nude Rowett rat bearing human RT112 cells at 8.51 mg/kg, po administered as a single dose after 24 hrs by LC-MS/MS analysis. It counts as ADME, organism-based, Neoplasm, RT-112. The note with it: in vivo. Details: dose 8.51 mg/kg, route oral. The method in brief:
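Nude Rowett rats bearing subcutaneous RT112 tumors (n = 4) received a single gavage of monophosphate salt at 4.25 or 8.51 mg/kg free base in acetate buffer pH 4.6/PEG300. Tumors were collected at intervals after dosing, frozen and homogenized in an equal volume of ice-cold PBS. Compound levels were measured by LC-MS/MS (LOQ 3 ng/mL).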

The next data set addresses T1, Cytochrome P450 1A2 (Homo sapiens, UniProt P05177).
T1 sequence (P05177 whole entry): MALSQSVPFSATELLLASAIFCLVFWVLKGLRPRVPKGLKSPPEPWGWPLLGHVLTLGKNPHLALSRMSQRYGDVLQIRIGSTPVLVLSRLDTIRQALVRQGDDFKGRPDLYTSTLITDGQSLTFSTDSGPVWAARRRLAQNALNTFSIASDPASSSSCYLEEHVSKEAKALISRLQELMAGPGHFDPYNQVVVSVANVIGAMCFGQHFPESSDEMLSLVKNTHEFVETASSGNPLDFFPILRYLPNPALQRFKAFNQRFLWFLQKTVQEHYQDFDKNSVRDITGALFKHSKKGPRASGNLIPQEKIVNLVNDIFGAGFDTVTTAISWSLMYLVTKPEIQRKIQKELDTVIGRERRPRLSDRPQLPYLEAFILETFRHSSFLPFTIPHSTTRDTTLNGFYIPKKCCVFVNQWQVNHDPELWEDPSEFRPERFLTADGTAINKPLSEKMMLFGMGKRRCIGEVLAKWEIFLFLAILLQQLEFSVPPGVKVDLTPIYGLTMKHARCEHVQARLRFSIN
Description: Inhibition of CYP1A2 using CEC as substrate. It counts as ADME. The gist of the method: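 Human CYP450 inhibition was measured with isoform-specific fluorogenic probe substrates: CEC for 1A2 and 2C19, MFC for 2C9, AMMC for 2D6. Incubation was at 37 °C with an NADPH-regenerating system in 384-well format. Metabolite was quantified by fluorescence, and IC50 was obtained by curve fitting.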

Data set [6] addresses Serine/threonine-protein kinase N2 (Homo sapiens, UniProt Q16513). The experiment in a line: Inhibition of recombinant PKN2. The method in brief: as §1
In data set [7] the target is Proto-oncogene tyrosine-protein kinase Src (Homo sapiens, UniProt P12931). The experiment in a line: Inhibition of recombinant SRC. The method in brief: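 Purified recombinant kinases were tested under optimized conditions with peptide substrates. ATP was set at each kinase's Km. Phosphorylation was read out by microfluidic mobility shift, and IC50 values were determined.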
Proto-oncogene tyrosine-protein kinase Src, sequence (P12931 2-536 limits assumed): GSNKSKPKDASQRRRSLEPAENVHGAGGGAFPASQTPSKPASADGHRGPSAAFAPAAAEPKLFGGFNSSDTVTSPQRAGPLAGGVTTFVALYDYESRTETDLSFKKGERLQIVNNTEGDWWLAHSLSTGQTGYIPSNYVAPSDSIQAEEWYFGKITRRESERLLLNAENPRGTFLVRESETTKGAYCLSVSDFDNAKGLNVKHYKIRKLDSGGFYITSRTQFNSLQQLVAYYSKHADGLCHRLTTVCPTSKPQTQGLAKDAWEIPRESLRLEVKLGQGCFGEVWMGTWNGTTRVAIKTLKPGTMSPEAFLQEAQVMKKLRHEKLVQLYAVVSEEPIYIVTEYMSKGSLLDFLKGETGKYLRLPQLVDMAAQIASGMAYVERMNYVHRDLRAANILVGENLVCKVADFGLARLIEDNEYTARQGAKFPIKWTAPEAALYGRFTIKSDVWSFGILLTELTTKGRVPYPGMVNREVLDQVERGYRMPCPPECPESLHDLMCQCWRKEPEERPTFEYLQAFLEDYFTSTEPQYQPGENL

The next data set concerns the target Ephrin type-B receptor 4 (Homo sapiens, UniProt P54760). The experiment in a line: Inhibition of recombinant EPHB4. The method in brief: as §3
Data set [8] can be described thus: Antiproliferative activity against human JMSU1 cells overexpressing wild type FGFR3 after 72 hrs. The format is functional, cell-based. The note with it: JMSU-1, 72 h. The gist of the method: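 Bladder cancer lines from ATCC or DSMZ were seeded in 96-well plates (RT4, RT112 at 8500 cells/well; others at 5000 cells/well) in growth medium. Compound dilutions or DMSO were added 24 h later and incubated 72 h. Cells were fixed with glutaraldehyde, stained with 0.05% methylene blue and eluted with 3% HCl, then OD650 nm was read.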

Data set [9] is described as follows: Inhibition of recombinant S6K. The gist of the method: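 Purified recombinant kinases with peptide substrates and ATP at each kinase's Km. Read-out was microfluidic mobility shift.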
The target of data set [10] is Glycogen synthase kinase-3 beta (Homo sapiens, UniProt P49841). The experiment in a line: Inhibition of recombinant GSK3-beta. The method in brief:
as §1

For data set [11], the target named is Mitogen-activated protein kinase kinase kinase 8 (Homo sapiens, UniProt P41279). The experiment in a line: Inhibition of recombinant COT. The method in brief:
as §3

Data set [12] deals with Casein kinase I isoform gamma-3 (Homo sapiens, UniProt Q9Y6M4). The experiment in a line: Inhibition of recombinant CK1-gamma3. The method in brief:
as §1

Casein kinase I isoform gamma-3, sequence (Q9Y6M4 whole entry, canonical isoform): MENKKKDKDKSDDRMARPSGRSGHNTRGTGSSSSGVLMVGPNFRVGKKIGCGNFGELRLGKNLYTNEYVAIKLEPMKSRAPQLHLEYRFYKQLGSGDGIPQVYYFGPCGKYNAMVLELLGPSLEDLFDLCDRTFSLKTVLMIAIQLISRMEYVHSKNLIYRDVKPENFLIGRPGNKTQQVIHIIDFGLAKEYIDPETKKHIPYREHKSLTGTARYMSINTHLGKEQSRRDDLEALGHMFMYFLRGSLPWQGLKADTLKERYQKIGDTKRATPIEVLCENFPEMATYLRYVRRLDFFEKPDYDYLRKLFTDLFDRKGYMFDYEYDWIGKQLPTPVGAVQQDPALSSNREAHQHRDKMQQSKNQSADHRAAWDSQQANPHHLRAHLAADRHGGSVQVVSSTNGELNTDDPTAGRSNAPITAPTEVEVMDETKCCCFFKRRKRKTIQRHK
Glycogen synthase kinase-3 beta, sequence (P49841 whole entry): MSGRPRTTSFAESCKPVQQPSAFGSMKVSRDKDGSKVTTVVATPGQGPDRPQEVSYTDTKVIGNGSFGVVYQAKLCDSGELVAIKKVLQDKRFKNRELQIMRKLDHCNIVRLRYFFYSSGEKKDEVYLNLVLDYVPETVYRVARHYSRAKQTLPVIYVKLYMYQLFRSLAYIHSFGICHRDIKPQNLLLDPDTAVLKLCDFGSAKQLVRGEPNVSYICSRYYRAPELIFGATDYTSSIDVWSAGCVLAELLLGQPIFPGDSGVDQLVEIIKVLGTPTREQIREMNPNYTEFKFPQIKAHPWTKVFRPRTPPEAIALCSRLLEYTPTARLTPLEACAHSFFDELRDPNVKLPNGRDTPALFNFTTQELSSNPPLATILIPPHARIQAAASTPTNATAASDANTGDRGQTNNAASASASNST
Ephrin type-B receptor 4, sequence (P54760 whole entry): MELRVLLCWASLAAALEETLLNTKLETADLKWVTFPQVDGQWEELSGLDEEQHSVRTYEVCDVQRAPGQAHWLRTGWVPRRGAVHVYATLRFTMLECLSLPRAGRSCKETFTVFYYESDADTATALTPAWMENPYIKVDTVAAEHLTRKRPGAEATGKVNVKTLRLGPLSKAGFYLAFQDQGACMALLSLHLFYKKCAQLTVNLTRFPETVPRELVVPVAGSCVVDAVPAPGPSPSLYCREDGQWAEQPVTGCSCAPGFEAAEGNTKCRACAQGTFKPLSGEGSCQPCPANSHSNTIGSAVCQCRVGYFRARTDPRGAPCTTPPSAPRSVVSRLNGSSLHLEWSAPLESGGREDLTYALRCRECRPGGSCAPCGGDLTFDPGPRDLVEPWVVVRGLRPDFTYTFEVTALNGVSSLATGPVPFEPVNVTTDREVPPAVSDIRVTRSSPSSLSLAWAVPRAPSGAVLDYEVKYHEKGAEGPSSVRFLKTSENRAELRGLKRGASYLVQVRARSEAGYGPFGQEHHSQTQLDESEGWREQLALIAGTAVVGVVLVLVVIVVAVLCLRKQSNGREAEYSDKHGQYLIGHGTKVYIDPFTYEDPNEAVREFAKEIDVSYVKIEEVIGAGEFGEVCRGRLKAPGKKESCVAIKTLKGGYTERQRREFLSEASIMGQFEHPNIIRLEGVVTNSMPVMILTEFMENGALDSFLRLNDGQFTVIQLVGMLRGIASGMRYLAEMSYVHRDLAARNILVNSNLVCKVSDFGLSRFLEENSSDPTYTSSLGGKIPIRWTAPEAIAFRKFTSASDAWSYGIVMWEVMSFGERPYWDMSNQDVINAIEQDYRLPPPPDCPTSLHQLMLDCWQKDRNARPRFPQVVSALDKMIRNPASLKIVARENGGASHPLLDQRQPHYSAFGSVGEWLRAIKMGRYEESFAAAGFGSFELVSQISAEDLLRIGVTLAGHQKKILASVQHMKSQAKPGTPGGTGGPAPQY
Mitogen-activated protein kinase kinase kinase 8, sequence (P41279 whole entry): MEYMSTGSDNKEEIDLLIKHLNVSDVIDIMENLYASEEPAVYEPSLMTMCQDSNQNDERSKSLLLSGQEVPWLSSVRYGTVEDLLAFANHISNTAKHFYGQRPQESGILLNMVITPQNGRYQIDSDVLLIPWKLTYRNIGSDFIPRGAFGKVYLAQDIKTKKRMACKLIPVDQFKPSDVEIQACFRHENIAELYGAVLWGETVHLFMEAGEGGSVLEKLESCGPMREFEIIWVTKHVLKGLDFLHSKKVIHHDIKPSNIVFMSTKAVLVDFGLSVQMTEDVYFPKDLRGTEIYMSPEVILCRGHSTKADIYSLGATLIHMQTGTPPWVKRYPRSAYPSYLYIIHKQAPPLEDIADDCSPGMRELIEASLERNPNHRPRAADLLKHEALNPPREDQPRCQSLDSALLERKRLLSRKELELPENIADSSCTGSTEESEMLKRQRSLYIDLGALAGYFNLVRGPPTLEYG
Serine/threonine-protein kinase PAK 2, sequence (Q13177 whole entry): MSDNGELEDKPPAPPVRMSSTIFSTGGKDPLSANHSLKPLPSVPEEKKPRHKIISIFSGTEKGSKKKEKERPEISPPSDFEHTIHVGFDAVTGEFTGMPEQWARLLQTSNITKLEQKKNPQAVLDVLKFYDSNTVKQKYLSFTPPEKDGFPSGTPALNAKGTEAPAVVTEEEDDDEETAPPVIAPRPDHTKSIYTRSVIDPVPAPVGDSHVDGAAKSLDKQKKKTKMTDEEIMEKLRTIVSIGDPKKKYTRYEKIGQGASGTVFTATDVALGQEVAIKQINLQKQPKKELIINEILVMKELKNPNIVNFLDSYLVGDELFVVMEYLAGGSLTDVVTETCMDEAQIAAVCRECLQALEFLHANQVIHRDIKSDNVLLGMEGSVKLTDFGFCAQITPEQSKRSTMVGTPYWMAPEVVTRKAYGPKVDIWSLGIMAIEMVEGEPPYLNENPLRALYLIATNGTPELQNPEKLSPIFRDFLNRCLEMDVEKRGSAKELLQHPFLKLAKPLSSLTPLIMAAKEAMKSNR
Interleukin-1 receptor-associated kinase 4, sequence (Q9NWZ3 whole entry): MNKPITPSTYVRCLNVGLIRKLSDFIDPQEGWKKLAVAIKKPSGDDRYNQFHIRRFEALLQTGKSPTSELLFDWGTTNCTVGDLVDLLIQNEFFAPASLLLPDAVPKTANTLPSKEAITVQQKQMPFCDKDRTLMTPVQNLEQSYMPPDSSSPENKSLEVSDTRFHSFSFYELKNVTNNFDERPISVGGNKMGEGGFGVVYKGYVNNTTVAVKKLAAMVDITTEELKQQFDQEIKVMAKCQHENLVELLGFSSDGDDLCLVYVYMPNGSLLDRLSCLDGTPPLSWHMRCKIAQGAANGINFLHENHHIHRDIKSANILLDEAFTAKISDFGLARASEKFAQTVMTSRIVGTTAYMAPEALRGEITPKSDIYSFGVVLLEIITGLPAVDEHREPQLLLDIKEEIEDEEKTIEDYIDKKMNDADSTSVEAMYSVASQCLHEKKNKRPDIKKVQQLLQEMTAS

One may read the IC50 as the midpoint of a concentration-inhibition curve. Take `CCN1CCN(c2ccc(Nc3cc(N(C)C(=O)Nc4c(Cl)c(OC)cc(OC)c4Cl)ncn3)cc2)CC1.O=P(O)(O)O` [INFIGRATINIB PHOSPHATE]: the IC50 (in data set [1]; at Focal adhesion kinase 1; in [3]; in data set [4]; on Cytochrome P450 1A2; in [6]) was over 10 µM throughout. Also, the IC50 was over 10 µM in data set [7]; over 10 µM on Ephrin type-B receptor 4; 0.015 µM in [8]; over 10 µM in [9]; over 10 µM in data set [10]; over 10 µM in data set [11]. Moreover, the IC50 in data set [12] was over 10 µM. The inhibition result in the data set with Rattus norvegicus [2] was “Active”. The Activity with RT-112 is 73%. Further, the AUC/dose in the data set with Plasma came out at 0.18 µM·h. Further, the inhibition entry in the data set with Rattus norvegicus [5] is “inactive”. For the same compound, the Drug uptake in the data set on Tumour was 0.32 nmol/g.
